This note sets out measurements from ChEMBL document CHEMBL4837214, “Design, synthesis, and biological evaluation of novel tetrahydroprotoberberine derivatives to reduce SREBPs expression for the treatment of hyperlipidemia” (Eur J Med Chem, 2021).

Molecules are shown by their SMILES. The source made the active and inactive calls. No cut-off for these calls is given here.

Data set [1] is described as follows: Tmax in Sprague-Dawley rat at 10 mg/kg, po measured upto 24 hrs by LC-MS/MS analysis. Format: ADME, organism-based. The following applies: in vivo. The method in brief:
(§1)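 Six SD rats split into two groups of three, dosed 1 mg/kg IV or 10 mg/kg orally. IV blood drawn at 2, 5, 15, 30 min and 1, 2, 4, 6, 8, 12 h. Oral blood drawn at 5, 15, 30 min and 1, 2, 4, 6, 8, 12, 24 h. Serum drug measured by LC/MS/MS. Parameters are the average of three runs.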

Data set [2] deals with HepG2. The data set can be described thus: Down regulation of precursor and mature forms of SREBP-1 protein expression in human HepG2 cells after 24 hrs by Western blotting analysis. Format: functional, cell-based. The following applies: dose 5-80 µM. The method, boiled down: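 HepG2 cells treated 24 h at the indicated doses and lysed in RIPA buffer with protease inhibitors; protein quantified by BCA. Lysates run on 10% SDS-PAGE and blotted to nitrocellulose. After 5% milk block, primary antibody applied overnight at 4 °C and secondary 1 h at room temperature. β-actin served as loading reference.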
Background: In western blotting, separated proteins are transferred to a membrane and probed.

Data set [3] can be described thus: Toxicity in C57BL/6J mouse assessed as reduction in liver weight at 170 to 340 mg/kg, po measured every week for 6 weeks. The following applies: in vivo, 1008 h, dose 170-340 mg/kg. Format: organism-based. The method, boiled down: (§2)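 Male C57BL/6J mice, six weeks old, fed a 45%-fat diet (HFD) for 15 weeks; chow-fed mice served as controls. Obese mice were randomized to vehicle (0.1% w/v CMC-Na) or 170 or 340 mg/kg, gavaged daily for 6 weeks while diet continued. Body weight, food intake, organ weights, serum lipids, tissue histology (H&E, Oil red O), liver SREBP blots and liver qPCR followed.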

The subject of data set [4] is Mus musculus. Kind of data set: Hypolipidemic activity in high fat diet-induced C57BL/6J mouse assessed as reduction in lipid accumulation in liver at 170 to 340 mg/kg, po administered daily for 6 weeks by Oil Red O staining based assay. The format is functional, organism-based. The following applies: dose 170-340 mg/kg. The method, boiled down: as §2
Data set [5] has as its system HepG2. Kind of data set: Down regulation of LDLR gene expression in human HepG2 cells by qRT-PCR analysis. Format: functional, cell-based. In general terms: Real-time PCR tracks product formation cycle by cycle.
A short description of data set [6]: Toxicity in high fat diet-induced C57BL/6J mouse assessed as change in heart morphology at 170 to 340 mg/kg, po administered for 6 weeks by H and E staining-based assay. Format: organism-based. Particulars: in vivo, 1008 h, dose 170-340 mg/kg. The method in brief:
as §2

Data set [7] in a line: Toxicity in high fat diet-induced C57BL/6J mouse assessed as change in spleen morphology at 170 to 340 mg/kg, po administered for 6 weeks by H and E staining-based assay. The format is organism-based. The following applies: in vivo, 1008 h, dose 170-340 mg/kg. The method, boiled down:
as §2

The subject of data set [8] is HepG2. The data set can be described thus: Down regulation of intracellular TG level in human HepG2 cells at 10 uM measured after 24 hrs. Format: functional, cell-based. The method in brief:
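HepG2 cells grown in six-well plates and exposed 24 h to compound at […]. Cells collected in PBS and sonicated (5 s on, 10 s off, 60 s total). Total cholesterol or triglyceride measured with a colorimetric determination kit.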

A short description of data set [9]: MRT (0 to infinity) in Sprague-Dawley rat at 1 mg/kg, iv measured upto 12 hrs by LC-MS/MS analysis. Format: ADME, organism-based. Particulars: in vivo. The method in brief:
as §1

The nature of data set [10]: AUC (0 to infinity) in Sprague-Dawley rat at 1 mg/kg, iv measured upto 12 hrs by LC-MS/MS analysis. Format: ADME, organism-based. Further details: route intravenous, dose 1 mg/kg, time <=12. The following applies: in vivo. The method, boiled down:
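Six SD rats split into two groups (n=3 each), dosed once either intravenously at 1 mg/kg or orally at 10 mg/kg. Blood sampled at 2 min–12 h after IV dosing and at 5 min–24 h after oral dosing. Serum drug level measured by LC/MS/MS. AUC0-∞ is the mean of three runs.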

Data set [11] in a line: Clearance in Sprague-Dawley rat at 10 mg/kg, po measured upto 24 hrs by LC-MS/MS analysis. Format: ADME, organism-based. Particulars: in vivo. The method, boiled down:
as §1

The test system of data set [12] is Mus musculus. Kind of data set: Hypolipidemic activity in high fat diet-fed C57BL/6J mouse assessed as increase in brown fat/body weight ratio at 340 mg/kg/day, po administered for 6 weeks. The format is functional, organism-based. The method, boiled down: as §2
Data set [13] can be described thus: Toxicity in high fat diet-induced C57BL/6J mouse assessed as change in lung morphology at 170 to 340 mg/kg, po administered for 6 weeks by H and E staining-based assay. The following applies: in vivo, 1008 h, dose 170-340 mg/kg. The format is organism-based. The method in brief:
as §2

The nature of data set [14]: Toxicity in high fat diet-induced C57BL/6J mouse assessed as change in kidney morphology at 170 to 340 mg/kg, po administered for 6 weeks by H and E staining-based assay. The format is organism-based. Particulars: in vivo, 1008 h, dose 170-340 mg/kg. The method, boiled down: as §2
Data set [15] is described as follows: Toxicity in high fat diet-induced C57BL/6J mouse assessed as reduction in food intake at 170 to 340 mg/kg, po measured every week for 6 weeks. The format is organism-based. The following applies: in vivo, 1008 h, dose 170-340 mg/kg. The method in brief:
as §2

Turning to `COc1ccc2c(c1OCC1CCCCC1)CN1CCc3cc4c(cc3C1C2)OCO4` (stereo not given), the Tmax (commonly the time from dosing to the highest level) in [1] worked out at 6.67 h. In addition, the Activity entry is “Dose-Dependent Effect” with HepG2 [2]; “Toxic” in data set [3]; “Non-Toxic” in data set [6]; “Non-Toxic” in data set [7]; “Non-Toxic” in data set [13]; “Non-Toxic” in [14]. The Activity result in data set [15] is given as “Non-Toxic”. For the same molecule, the result with Mus musculus [4], with HepG2 [5], in the data set with HepG2 [8] and in the data set on Mus musculus [12] was Active. The mean residence time (MRT inf) – broadly, a mean duration of stay, worked out from the concentration-time curve – in [9] was 3.18 h. The area under the curve AUC(0-inf) (as a rule, the area under the concentration-time curve extrapolated to infinity) in [10] turned out to be 659 ng·h/mL. The CL in data set [11] amounted to 8.52 mL/min/kg.
